From ChEMBL document CHEMBL4513216, “Probing the Open Global Health Chemical Diversity Library for Multistage-Active Starting Points for Next-Generation Antimalarials” (ACS Infect Dis, 2020)

Test: Toxicity liver stage against HepG2, at 10uM
Assay type: cell-based
Parameters: test concentration 10 uM, cell line HepG2-A16-CD81EGFP
Conditions: human, HepG2-A16-CD81EGFP cells; read-out: INHIBITION
How it was run: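 Uninfected HepG2-A16-CD81EGFP cells, 3 × 10^3 per well, 1536-well, plated on prespotted compound at 10 μM final, parasite-free screening media added to match infected plates; puromycin 10 μM positive, DMSO 0.5% negative; run in parallel with 48 h PbLuc assay at 37 °C, 5% CO2; viability by CellTiter-Glo luminescence, normalized to controls.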

SMILES	cytotoxicity at 10 µM
Cc1nc(CNCC(C)c2nc3ccccc3o2)cs1 (stereo not given)	14.5%
CC1(c2ccccc2)CCC(=O)N(CCCN2CCOCC2)C1 (stereo not given)	-18.1%
Brc1ccccc1-c1nnc(CNCCn2cccn2)o1	-24.5%
CC1(c2nccs2)CCN(C(=O)CC2CCOCC2)CC1	-0.29%
Cc1cccc(N(C)Cc2nc3c(cnn3C)c(=O)[nH]2)c1C	-9.23%
CCN1CCOCC12CCN(C(=O)Cc1cccs1)CC2	6.22%
CCc1nccn1C1CCCN(C(=O)c2cncn2-c2ccccc2)C1 (stereo not given)	5.62%
CCN(CC)C(=O)CN(C)CCn1nc2ccccn2c1=O	-149%
CCOC1COC2(CCN(S(=O)(=O)c3cccc(C)c3)CC2)C1 (stereo not given)	-79.8%
Cc1cc(I)cnc1NC(=O)C(C)(C)C	4.44%
Cn1ccc(C(=O)NC2CCC23CCN(C(=O)C2CCOCC2)CC3)c1 (stereo not given)	-81.4%
CC1CN(C(=O)Nc2ccc(Cl)c(C(=O)NC3CC3)c2)CC(C)(C)O1 (stereo not given)	6.5%
OC1(c2cn(CC3CCN(C4CCSC4)CC3)nn2)CCCC1 (stereo not given)	0.445%
COCCN1CCN(CCS(=O)(=O)c2cccc(OC)c2)CC1	-1.33%
O=C(Nc1cc(-c2ccccc2)on1)N1CC[C@H](O)C1	4.98%
CNC(=O)c1csc(-c2ccoc2)n1	-5.64%
CCC(CO)N(Cc1ccccn1)Cc1ccc(-c2ccn[nH]2)s1 (stereo not given)	2.66%
COC(=O)c1ccc(-c2ccc(/C=C3\C(=O)NC(=N)N3C)o2)cc1	-66.3%
Cc1noc(C)c1C(=O)N1CCCC(c2cc(C(F)(F)F)[nH]n2)C1 (stereo not given)	-0.855%
CCNC(=O)CN1CCN(c2cc(C)nc(-c3ccncc3)n2)CC1	5.63%
CN(CC1(CO)CCC1)c1nc2c(c(=O)[nH]1)Cc1ccccc1OC2	-17.2%
CCn1ncc2c1C(COC)CN(Cc1cnn(C)c1)C2 (stereo not given)	1.49%
Cc1cccc(C(=O)N2CCC(Cc3cnc4[nH]ccc4c3)CC2)n1	12.2%
COCc1ccc(CNC(=O)CN2CCc3ccccc32)cc1	6.68%
O=C(c1ccccc1)N1CCCC(Nc2ccc(F)cc2)C1 (stereo not given)	-3.09%
COCCC1(CO)CCCN(C(=O)c2ccc(C(C)C)[nH]c2=O)C1 (stereo not given)	-55.1%
COc1ccc(C2CN(c3ncccn3)CCN2C(C)=O)cc1 (stereo not given)	5.27%
Cc1ccc(NC(=O)c2ccc(=O)n(CC(=O)Nc3nccs3)n2)cc1	0.592%

SMILES	cytotoxicity at 10 µM
CCc1ccccc1N1CC(c2nnc(N)s2)CC1=O (stereo not given)	0.502%
O=C1CC[C@@H]2[C@@H](CCN2C(=O)c2ccsc2)N1CC1CC1	-10.9%
CN1CCN(c2ccc(F)cc2C(N)=O)CC1	6.11%
Cc1ccc2nc(C(=O)N3C[C@@H](C(=O)O)[C@H](c4cccnc4)C3)cn2c1	2.98%
CN(C)C(=O)Cc1ccc(-c2cccc3c2CCNC3)cc1	2.28%
O=C(c1ccc(CN2CCCC2)cc1)N1CCCC(n2cccn2)C1 (stereo not given)	-1.88%
COc1ccc(C(=O)N(C)Cc2ncc(C)c(OC)c2C)c(OC)c1	-4.28%
CCN1CC(C(=O)N2CCc3cc(C(N)=O)n(C)c3C2)CC1=O (stereo not given)	-47.5%
CNC(=O)[C@@H]1C[C@H]2CN(Cc3ccc(C)s3)C[C@H]2N1C(C)=O	2.76%
Cc1cccc(-n2ncc(C(=O)NCC3CCS(=O)(=O)C3)c2C)c1 (stereo not given)	-20.3%
COCCN1CCC(NC(=O)C/C=C/c2ccc(C(C)C)cc2)CC1	-0.616%
CCc1nc(C)c(C2CC(=O)Nc3c2c(-c2ccccn2)nn3C)[nH]1 (stereo not given)	-6.37%
O=C(c1ccc[nH]1)N1CCc2cc(S(=O)(=O)N3CCOCC3)ccc2C1	-3.44%
CC(NC(=O)NC1CC1)c1nc(-c2ccccc2)cs1 (stereo not given)	-5.83%
CC1(c2cc[nH]n2)CCN(C(=O)c2ccc(Cl)cc2)CC1	0.812%
CC(=O)N1CCN(c2ccccc2CNc2cncc(C)c2)CC1	2.22%
CN(C)CCO[C@@H]1CC[C@H]2[C@H]1OCCN2C(=O)CCc1ccccc1	-6.69%
Cc1nc(N2CCN(C(=O)c3ccccn3)CC2)c2c(n1)c(C)nn2C	5.06%
COCCN1CCC2(CC1)CN(C(=O)C1CC1)c1ccc(F)cc12	-0.213%
O=C1C[C@H]2[C@@H](CCN2Cc2ccccn2)N1CCN1CCOCC1	-1.45%
O=C(c1ccc(-n2ccnc2)nn1)N1CCCCC1Cn1cccn1 (stereo not given)	-4.49%
Cc1nc(-n2nc(C3CC3)cc2NC(=O)C(C)C)[nH]c(=O)c1C	54.5%
COc1cc(CNCc2ccc(C(C)O)cc2)cc2c1OCO2 (stereo not given)	-9.78%
CC(C)c1nccn1-c1cccc(C2CCCN(S(=O)(=O)N(C)C)C2)n1 (stereo not given)	-3.11%
CSc1nc2cc(C)n(CC(=O)Nc3nccs3)c2c(=O)n1CC(C)C	-12.6%
CCn1cnnc1CNC(=O)c1cc(Cl)ccc1O	2.17%
CCN1CC2(CCN(CC3COCCO3)CC2)OC1=O (stereo not given)	-4.15%
